Screening data deposited in PubChem BioAssay by several laboratories.
INS promoter inh = inhibitors of insulin promoter-driven GFP, primary screen, imaging, TRM-6 cells (human fetal islet line), eGFP reporter, cell count | reporter expression induced with tamoxifen | inhibition, % at 2 µM | actives 0.9% (n = 130,000) | AID 1273, 2008;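 active = inhibition above the mean plus 3 SD, with well images judged a real hit on visual review, cut at about 60% in these data, passing the limit was not always enough; inconclusive = inhibition over the cutoff but images rejected on review; inactive = inhibition not above the cutoff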
HSV augment = enhancers of HSV replication in host cells, fold increase, host cell viability | HSV replication augmentation in cells | maximum fold increase | actives 0.005% (n = 220,000) | AID 1956, 2009; in the data active = maximum fold increase above about 1.5; inconclusive = no clear call, values can overlap the other calls; tested in PC3 cells
Insulin prom up = insulin promoter activators in MIN6 cells, imaging, high-content screening, mouse beta cells; z-score at 5 µM; actives 0.3% (n = 190,000); MIN6 insulin promoter-GFP reporter; stronger effect = higher value; AID 1625, 2009;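 active = z-score above 3 at 5 µM with at least 500 cells counted in the well; inconclusive = wells under 500 cells, flagged as cytotoxic or low count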
Autophagy mod = autophagy modulators in MEF cells, primary screen, imaging, high-content, MEF GFP-LC3. MEF GFP-LC3 puncta imaging; test concentration mostly 10 µM. calls only at 10 µM (by protocol). actives 0.98% (n = 190,000);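 active = percentage of spot-positive cells more than 3 SD above its plate mean, without a fluorescence outlier flag or 80% toxicity; inconclusive = no clear call, values can overlap the other calls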;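 also: spot-positive cell cutoff set from DMSO-treated cells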
Furin inhibitor = human furin inhibitors, primary screen, biochemical, fluorescence intensity; P09958; purified furin, fluorogenic substrate cleavage; inhibition, % at 20 µM or 30 µM; actives 0.061% (n = 220,000); AID 463115, 2010; in the data active = inhibition above about 25%
Target sequence (P09958 108-714 limits assumed): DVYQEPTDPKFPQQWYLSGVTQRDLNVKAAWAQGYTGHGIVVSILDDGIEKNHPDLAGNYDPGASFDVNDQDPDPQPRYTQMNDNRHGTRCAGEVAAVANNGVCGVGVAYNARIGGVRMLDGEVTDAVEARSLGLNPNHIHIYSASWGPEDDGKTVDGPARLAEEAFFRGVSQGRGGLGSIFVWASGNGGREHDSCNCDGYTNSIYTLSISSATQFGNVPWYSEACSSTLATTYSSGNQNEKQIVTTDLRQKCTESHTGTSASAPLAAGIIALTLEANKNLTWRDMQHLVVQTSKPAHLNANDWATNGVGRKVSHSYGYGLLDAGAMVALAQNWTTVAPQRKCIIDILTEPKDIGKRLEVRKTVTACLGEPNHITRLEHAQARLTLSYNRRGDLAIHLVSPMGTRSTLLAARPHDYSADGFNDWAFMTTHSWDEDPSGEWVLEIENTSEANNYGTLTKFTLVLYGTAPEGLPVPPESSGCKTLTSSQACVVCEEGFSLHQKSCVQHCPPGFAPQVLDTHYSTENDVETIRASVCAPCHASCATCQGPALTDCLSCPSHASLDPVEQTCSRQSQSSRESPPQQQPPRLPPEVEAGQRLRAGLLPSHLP
Dynein transport = inhibitors of GR-EGFP nuclear translocation, primary screen, dynein cargo transport inhibitor project, imaging, high-content, 3617.4 mouse cells. test concentration mostly 20 µM; stimulated with dexamethasone, 1 µM; stronger effect = lower value. z-score, hits read low. actives 0.47% (n = 220,000). AID 1381, 2008;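 active = plate z-score of nuclear minus cytoplasmic receptor signal below a set negative limit, without overly bright fluorescence or cell loss, cut at about -3.5 in these data, passing the limit was not always enough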;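 also: z-score of nuclear minus cytoplasmic ring GR-EGFP intensity difference per well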
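Medium: Induction medium lacking tetracycline, stripped serum | Probe or stimulus: 1.0 µM final dexamethasone stimulus | Schedule: 48 h induction, then 1 h compound, then 30 min agonist, 37 °C | Signal: Automated 10x imaging of fixed Hoechst-stained cells | Evaluation: Per-cell GR-EGFP intensity, nucleus versus surrounding cytoplasmic ring, well-averaged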
Active calls of the source: *; i = inactive; u = inconclusive; x = not tested or not shown; + = active, no number. Rows were chosen to be rich in hits. Some 2% of all compounds tested hit in one or more screens of this group.

SMILES	INS promoter inh	HSV augment	Insulin prom up	Autophagy mod	Furin inhibitor	Dynein transport
CCOC(=O)c1cc2oc(C(c3nnnn3C3CCCCC3)N3CCOCC3)cc2[nH]1 (stereo not given)	-44	i	x	+	-15	-0.71
COc1ccc(S(=O)(=O)C(C#N)c2nc3ccccc3nc2N2CCCC(C)C2)cc1 (stereo not given)	5	1.6*	-0.7	i	-14	-0.83
Cc1ccc(S(=O)(=O)n2nc(C)cc2C)cc1	25	i	-0.91	i	-13	2.1
Cc1ccc(-n2c(=O)c3ccccc3n(CC(=O)NCc3ccco3)c2=O)cc1	73*	i	-0.95	i	-20	0.95
CCOC(=O)C1CCN(C(=O)CSc2n[nH]c(=O)[nH]c2=O)CC1	81*	i	0.3	i	-12	-1
O=C(Cn1cnc2ccccc2c1=O)NCCC(=O)Nc1ccc2c(c1)OCO2	47	i	0.23	i	-16	-0.54
CCn1nc(C)c(/C=N/NC(=O)c2ccoc2C)c1C	29	i	1.1	i	-26	-0.92
C#CCSc1nc2ccccc2n1C(=O)c1ccc(S(=O)(=O)N2CCCCC2)cc1	76*	i	-0.14	i	-16	0.26
O=C(NCC1CCCO1)c1c(O)c2cccc3c2n(c1=O)CCC3 (stereo not given)	71*	i	-0.27	i	-16	-0.68
CC(C)c1nc2sc3c(NCc4ccccc4)ncnc3c2c2c1COC(C)(C)C2	-26	i	-0.62	+	-11	0.16
CCC(C)(C(=O)NC1CCCCC1)N(C(=O)CNC(=O)c1ccccc1)c1c(C)n(C)n(-c2ccccc2)c1=O (stereo not given)	x	i	-0.43	i	-32	-1.3
CCN1CCCC1CNC(=O)c1cc2c(-c3ccc(Cl)cc3)nn(C)c2s1 (stereo not given)	x	i	-1.9	+	-19	1.9
Cc1ccc(S(=O)(=O)N(C)CC(=O)Nc2cccc(C)n2)cc1	79*	i	-0.2	i	-3	2.1
CN1CCN(NC(=O)c2cn(-c3ccccc3)nc2-c2ccc(OC(F)F)cc2)CC1	x	i	-0.08	i	-20	-0.062
CN(C)c1ccc(N/C(N)=N/c2nc(C(F)(F)F)cc(C(F)(F)F)n2)cc1	x	i	-0.31	i	-14	-0.42
O=c1ccnc(Nc2ccc3c(c2)OCCO3)[nH]1	x	i	3.7*	i	-11	-0.18
O=C1Nc2ccccc2Oc2cc([N+](=O)[O-])cc(Oc3ccccc3)c21	-183	x	2.8	+	-23	1.8
COc1ccc(S(=O)(=O)NCCC(=O)NCc2ccc(F)cc2)cc1	-100	i	-0.51	i	29*	-0.68
Cc1ccccc1Cn1ccc(NC(=O)c2nn(C)cc2[N+](=O)[O-])n1	85*	i	x	i	-11	0.9
Cc1[nH]c2ccccc2c1/C=C/c1nc2ccccc2c(=O)n1-c1ccc([N+](=O)[O-])cc1	-24	i	0.05	+	-20	-0.19
CCn1c(COc2ccc3c(c2)CCCC3)nnc1SCC(=O)Nc1ccc(C(=O)OC)cc1	x	i	-0.84	i	-7	-0.84
C=CCn1c(-c2cccs2)nc2ccccc21	80*	i	0.71	i	5	2
COCCCNC(=O)c1ccccc1Oc1ccccc1	17	i	-0.49	i	-1	0.014
COc1ccc(NC(=O)CSc2nncc3ccccc23)cc1	17	i	-0.22	i	-24	-0.044
COc1ccc(C(O)Cn2cc([N+](=O)[O-])nc2C)cc1 (stereo not given)	x	i	-0.08	x	-19	-0.32
SMILES	INS promoter inh	HSV augment	Insulin prom up	Autophagy mod	Furin inhibitor	Dynein transport
CC(C)(C)C1=CC=C(C(C)(C)C)C(=O)C1=O	x	i	-0.14	x	-11	-3.7*
CCOc1cc(/C=N/O)ccc1OCc1ccc([N+](=O)[O-])cc1	-10	i	0.05	i	-16	-0.69
CCn1c(=O)cc(SCC(=O)NCc2ccc(C)cc2)c2ccccc21	-21	i	0.6	i	-4	2.9
COCCNC(=O)Cn1c(=O)n(Cc2ccco2)c(=O)c2ccccc21	86*	i	0.61	i	-18	0.14
COC(=O)c1sc2nc(C)cc(C)c2c1N	35	i	x	i	-19	-0.8
CC(C)(CNS(=O)(=O)c1ccc(Cl)cc1)N1CCCCC1	0	i	3.6*	i	-9	-0.62
NS(=O)(=O)c1cccc(NC(=O)CSc2nc3ccccc3c(=O)n2CCCN2CCOCC2)c1	21	i	0.17	+	-31	-0.31
CCn1nc(C)cc1C(=O)Sc1ccc(Cl)cc1Cl	x	i	-0.14	x	-15	-2
CCC(OC(=O)c1cccs1)C(=O)NCc1ccc(C)cc1 (stereo not given)	x	i	0.46	+	-21	0.6
Cc1onc(C(=O)Nc2c(C)n(C)n(-c3ccccc3)c2=O)c1[N+](=O)[O-]	x	i	1.1	x	-15	0.37
CCNC(=S)N(CCc1cccc(C)c1)Cc1cc2cc(OC)c(OC)cc2[nH]c1=O	-15	x	x	i	-31	-0.63
COC(=O)c1c[nH]n2c(=O)c(Cl)c(C)nc12	-17	i	-0.26	i	-18	0.021
COc1cc(CNC(=O)c2ccc3c(c2)S(=O)(=O)c2ccccc2C3=O)cc(OC)c1	x	i	x	x	x	x
CCOC(=O)N1CCN(c2c(N3CCN(c4cccc(C)c4C)CC3)c(=O)c2=O)CC1	x	i	0.71	+	-15	-0.16
COc1cc(NC(=O)c2cccc(Cl)c2)ccc1NC(=O)c1cccs1	33	i	x	+	-15	0.95
O=C1NN(c2ccccc2)C(=O)/C1=C\c1cccc(OC(=O)c2cccs2)c1	14	i	1.1	i	0	-3.3
CC1(C(=O)Nc2ccccc2)Cc2ccccc2C(=O)O1 (stereo not given)	x	i	0.01	+	-22	-1.1
CC(=O)OC(C(=O)NCc1ccco1)c1cccnc1 (stereo not given)	76*	i	0.02	i	-12	0.75
COC(=O)C1=C(C)NC(=S)N(C(C)=O)C1c1ccccc1 (stereo not given)	77*	i	x	i	-4	0.95
Cc1c(/C=N/NC(=O)CNc2ccccc2)c2ccccn2c1C(=O)c1ccccc1	x	i	-0.2	i	6	0.11
O=C(O)c1cccnc1Sc1ccc(Cl)cc1	x	i	0.32	+	-17	0.15
CCn1c(=O)cc(SCC(=O)NCc2ccco2)c2ccccc21	x	i	-0.71	+	-19	-0.35
